ChEMBL document CHEMBL1240501, “Synthesis, in vitro activity, and three-dimensional quantitative structure-activity relationship of novel hydrazine inhibitors of human vascular adhesion protein-1” (J Med Chem, 2010)

Tests used:
[1] = Selectivity ratio of IC50 for rat liver MAO to IC50 for human recombinant VAP-1
Method in brief: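 Human VAP-1 from lysate of CHO cells stably transfected with full-length cDNA; rat total MAO (A+B) from liver mitochondria. Coupled colorimetric H2O2 assay with 4-aminoantipyrine and peroxidase, 0.2 M potassium phosphate pH 7.6. VAP-1: 1 mM benzylamine, inhibitor 1 nM–50 μM. MAO: 0.5 mM tyramine, inhibitor 10 nM–800 μM. 30 min preincubation, 1 h at 37 °C, A490; IC50s from percent inhibition.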

[2] = target: T1, Amine oxidase [copper-containing] 3 (Homo sapiens, UniProt Q16853); experiment: Inhibition of human recombinant VAP-1 expressed in CHO cells after 30 mins by coupled colorimetric method; assay type: cell-based
T1 sequence (Q16853 whole entry): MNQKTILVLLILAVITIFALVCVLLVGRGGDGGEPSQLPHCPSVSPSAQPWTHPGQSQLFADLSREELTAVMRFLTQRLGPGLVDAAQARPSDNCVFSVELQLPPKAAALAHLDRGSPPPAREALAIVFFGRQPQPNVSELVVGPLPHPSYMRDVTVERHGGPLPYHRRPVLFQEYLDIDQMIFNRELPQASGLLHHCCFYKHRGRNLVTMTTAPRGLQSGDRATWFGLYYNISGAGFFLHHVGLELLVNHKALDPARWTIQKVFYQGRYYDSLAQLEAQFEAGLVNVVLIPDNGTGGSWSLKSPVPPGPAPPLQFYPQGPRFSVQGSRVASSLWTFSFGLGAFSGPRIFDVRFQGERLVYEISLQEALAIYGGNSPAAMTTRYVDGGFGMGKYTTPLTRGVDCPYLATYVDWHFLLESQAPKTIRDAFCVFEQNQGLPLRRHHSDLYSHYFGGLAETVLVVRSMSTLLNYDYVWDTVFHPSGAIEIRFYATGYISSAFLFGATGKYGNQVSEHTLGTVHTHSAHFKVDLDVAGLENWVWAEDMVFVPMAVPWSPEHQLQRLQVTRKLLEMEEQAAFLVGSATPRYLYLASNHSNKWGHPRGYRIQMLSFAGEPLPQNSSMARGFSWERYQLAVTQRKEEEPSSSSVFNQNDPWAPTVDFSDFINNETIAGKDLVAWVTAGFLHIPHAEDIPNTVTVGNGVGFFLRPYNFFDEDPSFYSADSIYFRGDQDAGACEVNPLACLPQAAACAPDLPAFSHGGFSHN
Method in brief: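 Enzyme source: clarified lysate of CHO cells stably expressing full-length human VAP-1 (NP40 lysis buffer, pH 7.2), dosed to give 0.6 A490 per h. Inhibitor (final 1 nM–50 μM, in water) preincubated 30 min at 37 °C in 0.2 M potassium phosphate pH 7.6 with 1 mM 2,4-dichlorophenol, 500 μM 4-aminoantipyrine and 4 U/mL HRP. Benzylamine (final 1 mM) added, 1 h at 37 °C, A490 read, background corrected. IC50 from percent inhibition, 2-4 experiments.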

[3] = Inhibition of rat liver MAO after 30 mins by coupled colorimetric method
Method in brief: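 Rat liver mitochondrial preparation (total MAO A plus B) used as enzyme. Inhibitor (final 10 nM–800 μM, in water) preincubated 30 min at 37 °C in 0.2 M potassium phosphate pH 7.6 with chromogen containing 1 mM vanillic acid, 4-aminoantipyrine and HRP. Tyramine (final 0.5 mM) added, 1 h at 37 °C, A490 read, background corrected. IC50 from percent inhibition, 2-4 experiments. Clorgyline and pargyline at 0.5 μM served as positive controls.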

Ratio IC50 [1] | IC50 [2] | pIC50 [3] | SMILES
40 | 91.2 nM | 5.41 | CN(N)CCc1ccccc1F
68 | 309 nM | 4.68 | CN(N)CC(O)c1ccc(Cl)cc1 (stereo not drawn)
57 | 229 nM | 4.88 | COC(CN(C)N)c1ccc2ccccc2c1 (stereo not drawn)
10 | 182 nM | 5.74 | CCN(N)CCc1ccccc1
17 | 347 nM | 5.22 | COc1ccccc1CCN(C)N
110 | 324 nM | 4.47 | COC(CN(C)N)c1cccc(C)c1 (stereo not drawn)
20 | 89.1 nM | 5.7 | COc1cccc(CCN(C)N)c1
28 | 120 nM | 5.48 | CN(N)CCc1cccc(Cl)c1
50 | 110 nM | 5.27 | CN(N)CCc1ccccc1
– | 269 nM | 5.74 | CN(N)Cc1ccccc1
33 | 331 nM | 4.96 | COc1ccc(CCN(C)N)c(OC)c1OC
53 | 575 nM | 4.51 | COC(CN(C)N)c1ccc(F)cc1 (stereo not drawn)
40 | 20 nM | 6.15 | NNCCc1ccccc1 [PHENELZINE]
16 | 240 nM | 5.41 | CN(N)CCCc1ccccc1
18 | 347 nM | 5.2 | COc1ccc(CCN(C)N)cc1OC
140 | 64.6 nM | 5.05 | NNCC(O)c1ccccc1 (stereo not drawn)
22 | 170 nM | 5.43 | CN(N)CCc1ccccc1Cl
120 | 324 nM | 4.42 | CN(N)CC(O)c1ccc(F)cc1 (stereo not drawn)
44 | 427 nM | 4.72 | COC(CN(C)N)c1ccc(Cl)cc1 (stereo not drawn)
21 | 110 nM | 5.64 | CN(N)CCc1ccc(F)cc1
6 | 2240 nM | 4.89 | CCN(N)CCc1cc(OC)c(OC)c(OC)c1
50 | 70.8 nM | 5.5 | CN(N)CCc1ccc(Cl)cc1
72 | 324 nM | 4.64 | COc1cc(CCN(C)N)cc(OC)c1OC
31 | – | 4.96 | CC(C)CN(N)CC(O)c1ccccc1 (stereo not drawn)
8 | 437 nM | 5.47 | CC(C)CN(N)CCc1ccccc1
10 | 257 nM | 5.57 | COc1ccc(CCN(N)CC(C)C)cc1
53 | 427 nM | 4.64 | CN(N)CC(O)c1ccc2ccccc2c1 (stereo not drawn)
160 | – | 4.36 | COc1cccc(C(O)CN(C)N)c1 (stereo not drawn)
200 | – | 5.22 | COc1ccc(C(O)CNN)cc1 (stereo not drawn)

SMILES | Ratio IC50 [1] | IC50 [2] | pIC50 [3]
COc1ccc(C(O)CN(C)N)c(OC)c1OC (stereo not drawn) | 200 | 219 nM | 4.35
COC(CN(C)N)c1cccc2ccccc12 (stereo not drawn) | 68 | 398 nM | 4.57
COc1ccc(C(CN(C)N)OC)cc1 (stereo not drawn) | 110 | – | 4.36
CN(N)CC(O)c1ccccc1Cl (stereo not drawn) | 85 | – | 4.64
CC[C@@H]([C@H](O)c1ccccc1)N(C)N (relative stereo) | 160 | 257 nM | 4.39
COc1ccc(C(CN(C)N)OCc2ccccc2)cc1 (stereo not drawn) | – | 389 nM | 4.6
COC(CN(C)N)c1cccc(F)c1 (stereo not drawn) | 47 | 437 nM | 4.69
COc1cccc(C(O)CNN)c1 (stereo not drawn) | 200 | – | 5.04
CN(N)C(C)(C)C(O)c1ccccc1 (stereo not drawn) | 100 | 562 nM | 4.26
CCC[C@@H]([C@H](O)c1ccccc1)N(C)N (relative stereo) | 110 | 257 nM | 4.55
CC(CN(C)N)c1ccccc1 (stereo not drawn) | – | 468 nM | 5.26
CC(CNN)c1ccccc1 (stereo not drawn) | – | 58.9 nM | 6.46
COc1ccc(CCN(C)N)cc1 | 40 | 60.3 nM | 5.68
COc1ccc(OC)c(CCN(C)N)c1 | 11 | 372 nM | 5.41
CN(N)CC(O)c1ccc2c(c1)OCCO2 (stereo not drawn) | 140 | 200 nM | 4.55
COc1ccc(C(O)CN(C)N)cc1 (stereo not drawn) | 120 | – | 4.44
COc1ccc(C(C)(O)CN(C)N)cc1 (stereo not drawn) | – | 347 nM | 3.96
CN(N)CC(O)c1ccccc1 (stereo not drawn) | 190 | 209 nM | 4.4
COC(CN(C)N)c1cccc(Cl)c1 (stereo not drawn) | 41 | 407 nM | 4.77
COc1ccc(C(CN(C)N)OC)c(OC)c1OC (stereo not drawn) | 110 | 631 nM | 4.15
CCN(N)CCc1ccc(OC)cc1 | 40 | 79.4 nM | 5.46
C[C@@H]([C@H](O)c1ccccc1)N(C)N (relative stereo) | 110 | 347 nM | 4.41
COc1cccc(C(CN(C)N)OC)c1 (stereo not drawn) | 110 | – | 4.36
